Measurements taken from ChEMBL document CHEMBL4602735, “Discovery of (1H-Pyrazolo[3,4-c]pyridin-5-yl)sulfonamide Analogues as Hepatitis B Virus Capsid Assembly Modulators by Conformation Constraint” (J Med Chem, 2020).
The source made the active and inactive calls. No cut-off for these calls is given here.

What was measured:
Hepatitis B virus [1] = assay: Antiviral activity against HBV infected in human HepAD38 cells assessed as inhibition of intracellular viral RNA accumulation at 2 uM for 4 days by qPCR or qRT-PCR relative to control; format: functional, organism-based
Summary of the method: (§1)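 HepAD38 or HepG2.2.15 cells were treated at 2 µM for 4 days, with medium replaced every 2 days. Intracellular and extracellular DNA and RNA were quantified by qPCR or qRT-PCR, and HBeAg and HBsAg by ELISA. Results were compared with DMSO vehicle as mean ± SD, using a two-tailed t-test.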

Hepatitis B virus [2] = assay: Inhibition of HBsAg secretion in HBV infected human HepAD38 cells at 2 uM for 4 days by ELISA; format: functional, organism-based; summary of the method: as §1
Hepatitis B virus [3] = assay: Inhibition of HBsAg secretion in HBV infected human HepG2.2.15 cells at 2 uM for 4 days by ELISA; format: functional, organism-based; conditions: HepG2 2.2.15; summary of the method: as §1
Hepatitis B virus [4] = assay: Antiviral activity against HBV infected in human HepAD38 cells; format: functional, organism-based
Hepatitis B virus [5] = assay: Antiviral activity against HBV infected in human HepG2.2.15 cells assessed as inhibition of intracellular viral DNA accumulation at 2 uM for 4 days by qPCR or qRT-PCR relative to control; format: functional, organism-based; conditions: HepG2 2.2.15; summary of the method: as §1
Hepatitis B virus [6] = assay: Antiviral activity against HBV infected in human HepAD38 cells assessed as inhibition of intracellular viral DNA accumulation at 2 uM for 4 days by qPCR or qRT-PCR relative to control; format: functional, organism-based; summary of the method: as §1
Hepatitis B virus [7] = assay: Antiviral activity against HBV infected in human HepG2.2.15 cells; format: functional, organism-based; conditions: HepG2 2.2.15
Hepatitis B virus [8] = assay: Antiviral activity against HBV infected in human HepG2.2.15 cells assessed as reduction in viral DNA levels incubated for 6 days by PCR analysis; format: functional, organism-based; conditions: HepG2 2.2.15, 144 h
Hepatitis B virus [9] = assay: Antiviral activity against multidrug-resistant HBV infected in human HepG2.1403F cells assessed as reduction in viral replication incubated for 6 days by PCR analysis; format: functional, organism-based; conditions: 144 h
Summary of the method: (§2)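 Wild-type HBV replication measured in HepAD38 and HepG2.2.15 cells, lamivudine/entecavir-resistant HBV in HepG2.A64 cells (rtL180M+rtT184L+rtM204V) and multidrug-resistant HBV in HepG2.1403F cells (rtL180M+rtM204V+rtS202G+rtN236T). Read-out is reduction of HBV DNA. EC50 is reported as mean ± SD.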

[10] = Selectivity index, ratio of CC50 for cytotoxicity in human HepAD38 cells assessed as induction of cell killing to EC50 for antiviral activity against HBV infected in human HepAD38 cells assessed as reduction in viral DNA levels incubated for 6 days by PCR analysis; format: toxicity, cell-based; conditions: read-out: Ratio CC50/EC50
Hepatitis B virus [11] = assay: Antiviral activity against HBV infected in human HepG2.A64 cells containing reverse transcriptase L180M/T184L/M204V mutant assessed as reduction in viral replication incubated for 6 days by PCR analysis; format: functional, organism-based; conditions: HepG2.A64, 144 h; summary of the method: as §2
[12] = Cytotoxicity in human HepG2 cells assessed as induction of cell killing; format: cell-based
[13] = Cytotoxicity in human HepG2 cells assessed as induction of cell killing
Hepatitis B virus [14] = assay: Antiviral activity against HBV infected in human HepAD38 cells assessed as reduction in viral DNA levels incubated for 6 days by PCR analysis; format: functional, organism-based; conditions: HePAD38, 144 h
Hepatitis B virus [15] = assay: Antiviral activity against HBV genotype D in hydrodynamic injection-based C57BL/6 mouse model of HBV infection assessed as inhibition of HBV replication at 100 mg/kg, po dosed once daily for 7 days by real-time PCR analysis; format: functional, organism-based
[16] = Solubility in pH 5.8 phosphate buffer at 1 mg at 25 degC by HPLC analysis; format: physicochemical
Summary of the method: (§3)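 Solubility determined in water or 0.067 M phosphate buffer at pH 5.8, 6.8 and 7.4. Values are reported in mg/mL; ND means below the detection limit.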

[17] = Half life in mouse plasma by HPLC analysis; format: ADME, cell-free
Summary of the method: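 Prodrug incubated in plasma at 37 °C, with percent remaining determined by HPLC to derive half-life.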

[18] = Stability in pH 7.4 buffer assessed as compound hydrolysis level after 2 hrs at 37 degC by HPLC analysis; format: physicochemical; conditions: pH 7.4, 2 h
Summary of the method: (§4)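 Prodrug incubated in buffer (0.1 M HCl, pH 5.8, 6.8 or 7.4) at 37 °C; percent of compound remaining determined by HPLC; remaining percentage reported after 3 h, stability meaning no hydrolysis after 2 h.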

[19] = Stability in 0.1M HCl solution assessed as compound remaining level at 37 degC by HPLC analysis; format: physicochemical; conditions: buffer; summary of the method: as §4
[20] = Stability in pH 6.8 buffer assessed as compound remaining level at 37 degC by HPLC analysis; format: physicochemical; summary of the method: as §4
[21] = Solubility in water at 1 mg at 25 degC by HPLC analysis; format: physicochemical; summary of the method: as §3
[22] = Solubility in pH 6.8 phosphate buffer at 1 mg at 25 degC by HPLC analysis; format: physicochemical; conditions: BLD = below limit of detection; summary of the method: as §3

Which inhibition (Hepatitis B virus [1]) does the source give for `COc1ccccc1/C(Br)=C(\NC(=O)c1ccc([N+](=O)[O-])cc1)C(=O)N1CCCCC1` here?
The inhibition was “Active”.

What about the inhibition (Hepatitis B virus [2]) of the same compound?
The inhibition was “inactive”.

What about the inhibition (Hepatitis B virus [3]) of the same compound?
Its inhibition is “inactive”.

What about the EC50 (Hepatitis B virus [4]) of the same compound?
The EC50 was 130 nM.

And the inhibition (Hepatitis B virus [5])?
Its inhibition is “Active”.

And the inhibition (Hepatitis B virus [6])?
The inhibition was “Active”.

Which EC50 (Hepatitis B virus [7]) does the source give for `COC(=O)C1=C(C)NC(c2ncc(F)cc2F)=N[C@H]1c1ccc(F)cc1Cl` here?
Its EC50 is 53 nM.

With `CC[C@@H](C)NS(=O)(=O)c1ccc(F)c(C(=O)Nc2ccc(F)c(F)c2)c1` as the compound, how does the EC50 (Hepatitis B virus [8]) read?
The EC50 was 280 nM.

And the EC50 (Hepatitis B virus [9])?
The EC50 was 74 nM.

What about the selectivity ratio at 144 h [10] of the same compound?
Its selectivity ratio at 144 h is 129.

What about the EC50 (Hepatitis B virus [11]) of the same compound?
Its EC50 is 48 nM.

What about the CC50 [12] of the same compound?
Its CC50 is 39800 nM.

And the CC50 [13]?
Its CC50 is 39800 nM.

And the EC50 (Hepatitis B virus [14])?
Its EC50 is 310 nM.

And the Activity (Hepatitis B virus [15])?
Its Activity is “inactive”.

Which solubility [16] does the source give for `Cc1cc(Nc2nn(C3CC3)c3cnc(S(=O)(=O)N4CCC(OC(=O)CN(C)C)CC4)cc23)ccc1F.O=C(O)C(F)(F)F` here?
The solubility was 290 µg/mL.

And the half-life [17]?
The half-life was 47.2 min.

And the Stability [18]?
Its Stability is “Stable”.

What about the Stability [19] of the same compound?
The Stability was “Stable”.

What about the Stability [20] of the same compound?
The Stability was “Unstable”.

What about the solubility [21] of the same compound?
The solubility was 1510 µg/mL.

And the solubility [22]?
The solubility was “Bld”.
